ChEMBL document CHEMBL4402584, “Lead Optimization of Phthalazinone Phosphodiesterase Inhibitors as Novel Antitrypanosomal Compounds” (J Med Chem, 2020)

What was measured:
Trypanosoma brucei = assay: Antitrypanosomal activity against Trypanosoma brucei Squib 427 assessed as reduction in parasite growth incubated for 72 hrs by resazurin dye based fluorimetric analysis; assay type: functional, organism-based; conditions: Squib 427, 72 h
[1] = Cytotoxicity against human MRC5 SV2 cells assessed as reduction in cell viability incubated for 72 hrs by resazurin dye based fluorimetric assay; conditions: MRC-5 SV2, 72 h
Method in brief: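 MRC-5 SV2 fibroblasts grown in Earl's MEM with 5% FBSi, L-glutamine and bicarbonate; 1×10^4 cells/well treated 72 h at 37 °C, 5% CO2; resazurin viability read fluorimetrically (ex 550, em 590 nm). Five 4-fold dilutions from a 64 µM top concentration; IC50 derived from % viability reduction vs untreated wells; tamoxifen as reference.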

[2] = target: T1, Class 1 phosphodiesterase PDEB1 (Trypanosoma brucei, UniProt Q8WQX9); assay: Inhibition of Trypanosoma brucei PDEB1 (565 to 918 residues) expressed in Escherichia coli BL21 (DE3) using cAMP as substrate by PDELight HTS cAMP phosphodiesterase Kit based
T1 sequence (Q8WQX9 whole entry): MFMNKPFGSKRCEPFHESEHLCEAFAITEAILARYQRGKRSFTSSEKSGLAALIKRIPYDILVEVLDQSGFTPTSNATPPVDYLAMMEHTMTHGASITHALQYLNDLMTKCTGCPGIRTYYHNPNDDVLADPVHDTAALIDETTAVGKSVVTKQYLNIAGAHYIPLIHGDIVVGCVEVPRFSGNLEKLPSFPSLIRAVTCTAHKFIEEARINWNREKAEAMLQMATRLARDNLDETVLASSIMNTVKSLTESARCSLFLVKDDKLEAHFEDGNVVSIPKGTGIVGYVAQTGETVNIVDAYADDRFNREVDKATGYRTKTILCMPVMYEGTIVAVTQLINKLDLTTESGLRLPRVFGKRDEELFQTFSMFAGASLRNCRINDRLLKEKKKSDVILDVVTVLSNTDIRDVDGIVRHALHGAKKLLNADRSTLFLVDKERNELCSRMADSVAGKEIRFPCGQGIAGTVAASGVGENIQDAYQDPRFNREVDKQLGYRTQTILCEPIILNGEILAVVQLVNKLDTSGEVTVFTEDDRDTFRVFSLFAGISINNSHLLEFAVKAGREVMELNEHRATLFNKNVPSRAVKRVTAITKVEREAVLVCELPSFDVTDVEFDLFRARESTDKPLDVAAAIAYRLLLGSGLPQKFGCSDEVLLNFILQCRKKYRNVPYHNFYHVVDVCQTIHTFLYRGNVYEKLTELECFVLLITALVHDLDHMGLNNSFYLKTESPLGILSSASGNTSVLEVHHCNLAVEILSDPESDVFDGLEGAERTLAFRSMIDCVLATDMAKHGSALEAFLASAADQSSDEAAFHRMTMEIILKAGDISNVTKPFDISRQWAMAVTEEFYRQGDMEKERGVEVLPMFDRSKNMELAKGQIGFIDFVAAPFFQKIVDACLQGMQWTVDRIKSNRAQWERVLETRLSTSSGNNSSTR
Method in brief: (§1)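 Recombinant catalytic domains, His-tag purified, then ion exchange and size exclusion, were tested with the PDELight HTS cAMP kit in stimulation buffer (50 mM Hepes, 100 mM NaCl, 10 mM MgCl2, 0.5 mM EDTA, 0.05 mg/ml BSA, pH 7.5). Dose-response curves gave Ki, expressed as pKi = −log10(Ki ÷ 1000000).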

[3] = Metabolic stability in mouse microsomes assessed as compound remaining at 5 uM incubated for 30 mins by UPLC-MS/MS analysis; assay type: ADME, Microsome; conditions: for remaining at 0.5 h, 5 µM: read-out: Stability; for Stability: 0.5 h, 5 µM
Method in brief: (§2)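 Compound at 5 µM incubated with 0.5 mg/mL male liver microsomes in potassium phosphate buffer, started with 1 mM NADPH (CYP phase I). Aliquots quenched in cold acetonitrile containing tolbutamide, centrifuged at 4 °C, supernatant analysed by LC-MS. Results given as % parent remaining relative to time 0; mean of at least two experiments; diclofenac as control.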

[4] = target: 3',5'-cyclic-AMP phosphodiesterase 4D (Homo sapiens, UniProt Q08499); assay: Inhibition of human PDE4D2 expressed in Escherichia coli BL21 (DE3) using cAMP as substrate by PDELight HTS cAMP phosphodiesterase Kit based; method in brief: as §1
[5] = Metabolic stability in human microsomes assessed as compound remaining at 5 uM incubated for 30 mins by UPLC-MS/MS analysis; assay type: ADME, Microsome; conditions: for Stability: 0.5 h, 5 µM; method in brief: as §2

Chain of 3',5'-cyclic-AMP phosphodiesterase 4D (Q08499 whole entry): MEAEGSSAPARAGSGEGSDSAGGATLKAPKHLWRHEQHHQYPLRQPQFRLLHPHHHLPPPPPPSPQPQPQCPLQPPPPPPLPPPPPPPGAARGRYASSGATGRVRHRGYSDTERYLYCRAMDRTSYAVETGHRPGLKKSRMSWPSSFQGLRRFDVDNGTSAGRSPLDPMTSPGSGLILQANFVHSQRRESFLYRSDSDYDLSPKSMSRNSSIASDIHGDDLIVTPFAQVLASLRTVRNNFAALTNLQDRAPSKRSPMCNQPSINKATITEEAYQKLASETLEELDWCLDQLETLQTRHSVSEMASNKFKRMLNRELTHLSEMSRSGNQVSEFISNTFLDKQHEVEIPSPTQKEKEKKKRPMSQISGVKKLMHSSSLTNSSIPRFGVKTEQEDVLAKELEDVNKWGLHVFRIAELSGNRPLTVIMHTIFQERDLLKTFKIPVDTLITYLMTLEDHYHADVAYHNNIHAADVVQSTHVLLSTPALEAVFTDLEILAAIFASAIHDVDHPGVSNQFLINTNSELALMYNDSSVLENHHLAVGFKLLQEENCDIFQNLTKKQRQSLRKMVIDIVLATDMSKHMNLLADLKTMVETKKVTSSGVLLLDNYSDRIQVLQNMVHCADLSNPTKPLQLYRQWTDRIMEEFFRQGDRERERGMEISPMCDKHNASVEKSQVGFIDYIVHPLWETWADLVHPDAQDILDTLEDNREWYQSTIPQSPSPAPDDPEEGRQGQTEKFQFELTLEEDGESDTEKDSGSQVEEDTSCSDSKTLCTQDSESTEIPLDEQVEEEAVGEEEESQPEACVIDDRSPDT

Structure (SMILES)	IC50 (Trypanosoma brucei) [nM]	Ki [2] [nM]	remaining at 0.5 h, 5 µM [3] [%]	Ki [4] [nM]	Stability [5]	Stability [3]	remaining at 0.5 h, 5 µM ([5]; read-out: Stability) [%]	IC50 [1] [nM]
O=C(CN1C(=O)CC2(CCCCC2)CC1=O)N1CCC(N2N=C(c3ccc(F)c(F)c3)[C@H]3CC=CC[C@H]3C2=O)CC1 (relative stereo)	33100	> 4570			Stable	Stable		64600
O=C1[C@@H]2CC=CC[C@@H]2C(c2ccc(F)c(F)c2)=NN1C1CCN(c2ncnc3ccsc23)CC1	13200	> 5620			Stable	Stable		38000
O=C1[C@@H]2CC=CC[C@@H]2C(c2ccc(OC(F)F)c(OC(F)F)c2)=NN1C1CCN(c2ncnc3ccsc23)CC1	6760	> 2140			Stable	Stable		64600
Nc1nc(N2CCC(N3N=C(c4ccc(F)cc4)[C@H]4CC=CC[C@H]4C3=O)CC2)c2ccsc2n1 (relative stereo)	2090	> 9330			Stable	Stable		64600
COc1ccc(C2=NN(C3CCN(C(=O)CN4C(=O)CC(C)(C)CC4=O)CC3)C(=O)[C@@H]3CCCC[C@H]23)cc1OC	1950	85.1		0.162	Stable	Stable		56200
CC1(C)CC(=O)N(CC(=O)N2CCC(N3N=C(c4ccc(OC(F)F)c(OC(F)F)c4)[C@H]4CCCC[C@H]4C3=O)CC2)C(=O)C1	6460	> 1580			Stable	Stable		64600

The next compounds have a lower IC50 (Trypanosoma brucei) than those just listed; values first:

IC50 (Trypanosoma brucei) [nM]	Ki [2] [nM]	remaining at 0.5 h, 5 µM [3] [%]	Ki [4] [nM]	Stability [5]	Stability [3]	remaining at 0.5 h, 5 µM ([5]; read-out: Stability) [%]	Structure (SMILES)	IC50 [1] [nM]
447	43.7	6.7	0.123	Stable			COc1ccc(C2=NN(C3CCN(C(=O)CN4C(=O)CC(C)(C)CC4=O)CC3)C(=O)[C@@H]3CC=CC[C@H]23)cc1OC	44700
1150	91.2		0.851	Stable	Stable		COc1ccc(C2=NN(C3CN(C(=O)CN4C(=O)CC5(CCCCC5)CC4=O)C3)C(=O)[C@@H]3CC=CC[C@H]23)cc1OC	64600
1860	20.9	43	0.0617			89	COc1ccc(C2=NN(C3CCN(C(=O)CN4C(=O)CCC4=O)CC3)C(=O)[C@@H]3CC=CC[C@H]23)cc1OC	64600
1780	339		0.676	Stable	Stable		COc1ccc(C2=NN(C3CCN(c4nc(N)c5sccc5n4)CC3)C(=O)[C@@H]3CC=CC[C@H]23)cc1OC	64600
479	30.9		0.155	Stable	Stable		COc1ccc(C2=NN(C3CCN(C(=O)CN4C(=O)CC5(CCCCC5)CC4=O)CC3)C(=O)[C@@H]3CC=CC[C@H]23)cc1OC	31600
